ChEMBL document CHEMBL5236552, “Discovery of Soticlestat, a Potent and Selective Inhibitor for Cholesterol 24-Hydroxylase (CH24H)” (J Med Chem, 2021)

Experiments:
[1] = biological target: Cholesterol 24-hydroxylase (Homo sapiens, UniProt Q9Y6A2); assay: Inhibition of full length N-terminal his6-tagged human CH24H (28 to 494 residues) expressed in Escherichia coli DH5alpha using [14C] cholesterol as substrate preincubated for 15 mins followed by substrate addition and measured after 5 min in presence of beta-NADPH
Sequence of Cholesterol 24-hydroxylase (Q9Y6A2 whole entry, the tested form may be a part): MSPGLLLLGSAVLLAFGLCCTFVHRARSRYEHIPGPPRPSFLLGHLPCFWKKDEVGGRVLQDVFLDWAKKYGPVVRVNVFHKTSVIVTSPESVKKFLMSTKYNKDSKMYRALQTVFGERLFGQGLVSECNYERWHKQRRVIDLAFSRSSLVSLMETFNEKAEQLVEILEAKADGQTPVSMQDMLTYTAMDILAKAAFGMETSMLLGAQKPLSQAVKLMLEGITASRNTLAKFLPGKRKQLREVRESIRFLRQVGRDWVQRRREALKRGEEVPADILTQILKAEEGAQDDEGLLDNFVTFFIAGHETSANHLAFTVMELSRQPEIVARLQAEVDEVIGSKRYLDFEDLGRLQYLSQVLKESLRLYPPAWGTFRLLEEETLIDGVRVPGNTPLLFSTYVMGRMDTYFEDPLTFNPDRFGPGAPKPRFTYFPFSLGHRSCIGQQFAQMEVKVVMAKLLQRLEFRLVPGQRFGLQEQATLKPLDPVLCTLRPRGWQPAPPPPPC

CYP3A4 = CYP3A4 (Homo sapiens, UniProt P08684); assay: Inhibition of CYP3A4 (unknown origin) at 10 uM using testosterone as substrate incubated for 60 mins by LC-MS/MS analysis relative to control; assay type: ADME; conditions: probe testosterone
Sequence of CYP3A4 (P08684 whole entry): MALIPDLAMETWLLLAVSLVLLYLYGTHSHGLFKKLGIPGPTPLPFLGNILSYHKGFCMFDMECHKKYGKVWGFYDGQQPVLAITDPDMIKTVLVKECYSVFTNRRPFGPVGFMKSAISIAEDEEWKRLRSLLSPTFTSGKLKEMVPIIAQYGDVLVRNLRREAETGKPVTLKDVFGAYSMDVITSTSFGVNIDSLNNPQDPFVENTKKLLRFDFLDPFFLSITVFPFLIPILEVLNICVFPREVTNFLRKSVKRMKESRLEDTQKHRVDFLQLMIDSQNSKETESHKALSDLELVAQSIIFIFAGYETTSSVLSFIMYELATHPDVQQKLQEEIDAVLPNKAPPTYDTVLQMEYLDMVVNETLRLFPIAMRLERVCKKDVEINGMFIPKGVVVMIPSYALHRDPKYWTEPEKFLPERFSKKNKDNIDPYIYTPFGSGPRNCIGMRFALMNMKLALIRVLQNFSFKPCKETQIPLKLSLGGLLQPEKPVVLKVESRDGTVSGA
In short: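 CYP3A4-expressing microsomes in 50 mmol/L phosphate buffer (pH 7.4) with an NADPH-generating system (MgCl2, β-NADP+, glucose-6-phosphate, G6P dehydrogenase). Testosterone was the substrate and test compound was 10 µmol/L, with final solvent at 0.5%. Incubated 60 min, stopped with acetonitrile, and 6β-hydroxytestosterone read by LC/MS/MS. Run in triplicate; reported as % activity remaining versus an inhibitor-free control.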

[2] = Inhibition of corticosterone synthesis in human NCI-H295R cells by Enzyme immunoassay; assay type: functional, cell-based
In short: (§1)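 H295R adrenocortical cells grown in DMEM/F12 with 2.5% Nu-serum and 1% ITS-plus, seeded at 5×10^4 per well for three nights, then primed two nights with 20 µM forskolin. Cells washed, then exposed overnight to compound in DMEM/F12 with 1% ITS-plus and 20 µM forskolin. Cortisol, testosterone, aldosterone and corticosterone in the supernatant measured by competitive EIA against a calibration curve; triplicate, mean ± SEM.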

[3] = Inhibition of testosterone synthesis in human NCI-H295R cells by Enzyme immunoassay; assay type: functional, cell-based; in short: as §1
[4] = Inhibition of cortisol synthesis in human NCI-H295R cells by Enzyme immunoassay; assay type: functional, cell-based; in short: as §1
[5] = Inhibition of aldosterone synthesis in human NCI-H295R cells by Enzyme immunoassay; assay type: functional, cell-based; in short: as §1
[6] = Drug concentration in po dosed C57BL/6N mouse brain measured upto 24 hrs by LC-MS analysis; assay type: ADME, organism-based; conditions: in vivo, dose 1-10 mg/kg
In short: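 Female C57BL/6N mice, 7–8 weeks, 3 per group; single oral gavage at 1, 3 and 10 mg/kg in 0.5% aqueous methylcellulose (10 mL/kg). Brains taken at 0.5–24 h (from 0.25 h at 10 mg/kg) and homogenized in about 4-fold saline. Homogenate mixed with acetonitrile plus internal standard, centrifuged, and quantified by LC-MS/MS in MRM mode (m/z 374.20→183.10).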

[7] = Metabolic stability in human liver microsome assessed as clearance at 1 uM incubated for 15 to 30 mins in presence of NADPH by LC-MS/MS analysis; assay type: ADME; conditions: liver microsomes, time 15-30 min, read-out: CLH
In short: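 Human liver microsomes (0.2 mg protein/mL) were mixed with compound (1 µM) in phosphate buffer (pH 7.4) and started with an NADPH-generating system. Incubated at 37 °C for 15 and 30 min, with zero-time samples as controls, then stopped with acetonitrile. Remaining compound in the supernatant was measured by LC/MS/MS.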

[8] = Inhibition of aldosterone synthesis in human NCI-H295R cells at 10 uM by Enzyme immunoassay relative to control; assay type: functional; in short: as §1
Mus musculus [9] = assay: In vivo inhibition of […] CH24H in po dosed C57BL/6N mouse brain assessed as reduction in 24HC level measured upto 24 hrs; assay type: functional, organism-based; conditions: dose 1-10 mg/kg
In short: (§2)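 Female C57BL/6N mice, 7–8 weeks, 3 per group; single oral gavage in 0.5% aqueous methylcellulose (10 mL/kg) at 1, 3 or 10 mg/kg. Brains collected up to 24 h after dosing and homogenized in about 4-fold saline. 24HC extracted with acetonitrile/methanol/formic acid, quantified by UPLC on a C18 column at 40 °C, and expressed as % of control; mean + SD.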

Cytochrome P450 1A2 = biological target: T1, Cytochrome P450 1A2 (Homo sapiens, UniProt P05177); assay: Inhibition of CYP1A2 (unknown origin) using phenacetin as substrate incubated for 10 to 20 mins in presence of NADPH-generating system by LC-MS/MS analysis; assay type: ADME
T1 sequence (P05177 whole entry): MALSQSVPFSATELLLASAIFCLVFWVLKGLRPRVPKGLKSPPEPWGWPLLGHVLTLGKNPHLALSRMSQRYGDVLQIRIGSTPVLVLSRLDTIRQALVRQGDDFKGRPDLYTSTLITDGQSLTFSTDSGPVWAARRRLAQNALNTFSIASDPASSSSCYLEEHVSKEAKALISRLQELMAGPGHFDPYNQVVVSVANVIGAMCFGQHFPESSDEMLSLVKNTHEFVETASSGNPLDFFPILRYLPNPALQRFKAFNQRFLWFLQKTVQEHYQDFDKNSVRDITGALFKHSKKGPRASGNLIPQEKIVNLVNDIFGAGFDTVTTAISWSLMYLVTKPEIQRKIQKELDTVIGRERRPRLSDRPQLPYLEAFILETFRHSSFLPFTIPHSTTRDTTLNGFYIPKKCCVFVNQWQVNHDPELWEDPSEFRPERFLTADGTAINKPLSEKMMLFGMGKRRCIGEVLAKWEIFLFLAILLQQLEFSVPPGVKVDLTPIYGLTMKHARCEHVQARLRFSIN
In short: (§3)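 Recombinant CYP-expressing microsomes (CYP1A2, 2C8, 2C9, 2C19, 2D6, 3A4) in 50 mM phosphate buffer pH 7.4 with NADPH-generating system. Substrates: phenacetin, amodiaquine, tolbutamide, (S)-mephenytoin, bufuralol, testosterone, respectively. Test compounds at 1–100 µM final, 0.5% final solvent. Incubated 10–20 min at 37 °C in duplicate, stopped with acetonitrile. Metabolite peaks read by LC/MS/MS; activity given as % remaining versus no-inhibitor control.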

Cytochrome P450 2C19 = Cytochrome P450 2C19 (Homo sapiens, UniProt P33261); assay: Inhibition of CYP2C19 (unknown origin) using (S)-mephenytoin as substrate incubated for 10 to 20 mins in presence of NADPH-generating system by LC-MS/MS analysis
Sequence of Cytochrome P450 2C19 (P33261 whole entry): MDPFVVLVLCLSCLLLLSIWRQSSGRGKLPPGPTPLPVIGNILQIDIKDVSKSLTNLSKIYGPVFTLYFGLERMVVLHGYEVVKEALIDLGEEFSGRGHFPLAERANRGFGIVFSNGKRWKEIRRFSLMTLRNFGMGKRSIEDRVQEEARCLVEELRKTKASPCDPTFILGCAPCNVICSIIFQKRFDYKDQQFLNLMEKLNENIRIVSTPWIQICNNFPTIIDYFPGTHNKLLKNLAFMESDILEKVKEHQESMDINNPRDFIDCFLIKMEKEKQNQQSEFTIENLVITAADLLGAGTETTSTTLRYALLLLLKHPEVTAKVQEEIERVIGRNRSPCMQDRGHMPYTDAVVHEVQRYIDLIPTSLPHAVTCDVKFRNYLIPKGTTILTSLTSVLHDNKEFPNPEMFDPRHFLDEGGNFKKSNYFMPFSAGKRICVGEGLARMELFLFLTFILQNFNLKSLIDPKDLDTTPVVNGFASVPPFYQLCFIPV

[10] = Inhibition of testosterone synthesis in human NCI-H295R cells at 10 uM by Enzyme immunoassay relative to control; assay type: functional; in short: as §1
Cytochrome P450 2C8 = biological target: T2, Cytochrome P450 2C8 (Homo sapiens, UniProt P10632); assay: Inhibition of CYP2C8 (unknown origin) using amodiaquine as substrate incubated for 10 to 20 mins in presence of NADPH-generating system by LC-MS/MS analysis; assay type: ADME; in short: as §3
T2 sequence (P10632 whole entry): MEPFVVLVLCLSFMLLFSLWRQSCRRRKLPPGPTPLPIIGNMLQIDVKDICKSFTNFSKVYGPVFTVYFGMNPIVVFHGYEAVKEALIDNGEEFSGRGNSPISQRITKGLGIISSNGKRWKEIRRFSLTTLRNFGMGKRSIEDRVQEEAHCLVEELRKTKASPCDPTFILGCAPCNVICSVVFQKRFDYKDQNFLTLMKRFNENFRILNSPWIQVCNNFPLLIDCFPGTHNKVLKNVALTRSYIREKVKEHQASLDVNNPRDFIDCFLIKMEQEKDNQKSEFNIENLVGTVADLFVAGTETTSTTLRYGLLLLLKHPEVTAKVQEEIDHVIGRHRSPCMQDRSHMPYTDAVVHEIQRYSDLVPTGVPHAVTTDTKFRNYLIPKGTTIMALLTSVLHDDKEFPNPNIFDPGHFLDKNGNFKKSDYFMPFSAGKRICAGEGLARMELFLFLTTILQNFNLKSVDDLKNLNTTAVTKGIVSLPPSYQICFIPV

Cytochrome P450 2C9 = Cytochrome P450 2C9 (Homo sapiens, UniProt P11712); assay: Inhibition of CYP2C9 (unknown origin) using tolbutamide as substrate incubated for 10 to 20 mins in presence of NADPH-generating system by LC-MS/MS analysis; assay type: ADME; in short: as §3
Sequence of Cytochrome P450 2C9 (P11712 whole entry): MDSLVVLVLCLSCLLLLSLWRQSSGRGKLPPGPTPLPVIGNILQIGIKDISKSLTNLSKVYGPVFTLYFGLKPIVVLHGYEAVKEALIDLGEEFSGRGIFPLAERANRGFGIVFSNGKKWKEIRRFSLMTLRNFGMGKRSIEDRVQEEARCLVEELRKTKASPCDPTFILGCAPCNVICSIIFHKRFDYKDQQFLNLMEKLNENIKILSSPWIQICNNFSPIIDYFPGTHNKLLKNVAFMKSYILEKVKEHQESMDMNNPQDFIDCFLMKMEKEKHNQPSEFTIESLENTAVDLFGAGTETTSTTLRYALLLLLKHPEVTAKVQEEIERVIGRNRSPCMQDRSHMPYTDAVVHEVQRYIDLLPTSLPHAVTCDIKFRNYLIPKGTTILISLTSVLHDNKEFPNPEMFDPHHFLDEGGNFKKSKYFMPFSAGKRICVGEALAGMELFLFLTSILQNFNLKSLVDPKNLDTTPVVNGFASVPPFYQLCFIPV

Mus musculus [11] = assay: In vivo inhibition of […] CH24H in C57BL/6N mouse brain assessed as reduction in 24HC level at 3 mg/kg, po measured after 24 hrs relative to control; assay type: functional; in short: as §2
[12] = Inhibition of cortisol synthesis in human NCI-H295R cells at 10 uM by Enzyme immunoassay relative to control; assay type: functional; in short: as §1
Mus musculus [13] = assay: In vivo inhibition of […] CH24H in C57BL/6N mouse brain assessed as reduction in 24HC level at 10 mg/kg, po measured after 24 hrs relative to control; assay type: functional; in short: as §2
[14] = Inhibition of corticosterone synthesis in human NCI-H295R cells at 10 uM by Enzyme immunoassay relative to control; assay type: functional; in short: as §1
Cytochrome P450 2D6 = Cytochrome P450 2D6 (Homo sapiens, UniProt P10635); assay: Inhibition of CYP2D6 (unknown origin) using bufuralol as substrate incubated for 10 to 20 mins in presence of NADPH-generating system by LC-MS/MS analysis
Sequence of Cytochrome P450 2D6 (P10635 whole entry): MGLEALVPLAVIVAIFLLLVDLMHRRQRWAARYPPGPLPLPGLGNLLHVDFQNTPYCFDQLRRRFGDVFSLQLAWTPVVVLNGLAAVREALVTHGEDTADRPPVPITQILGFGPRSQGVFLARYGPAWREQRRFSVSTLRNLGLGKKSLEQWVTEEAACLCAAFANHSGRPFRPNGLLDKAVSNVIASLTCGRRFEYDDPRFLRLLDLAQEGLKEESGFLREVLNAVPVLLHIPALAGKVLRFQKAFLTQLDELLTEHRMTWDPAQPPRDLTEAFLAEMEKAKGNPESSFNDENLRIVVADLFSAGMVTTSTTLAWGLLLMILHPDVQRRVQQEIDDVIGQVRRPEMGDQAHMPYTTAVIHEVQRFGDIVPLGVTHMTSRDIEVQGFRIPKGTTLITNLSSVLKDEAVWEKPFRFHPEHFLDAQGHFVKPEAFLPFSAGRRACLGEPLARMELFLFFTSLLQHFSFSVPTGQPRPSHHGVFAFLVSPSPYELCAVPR

SMILES	IC50 [1]	inhibition at 1 h, 10 µM (CYP3A4)	other results
Cc1cccc(C(=O)N2CCC(O)(Cc3ccccc3)CC2)c1-c1ccncc1	130 nM	77%	–
CC(=O)N1CCN(c2ccc(OCC3COC(Cn4ccnc4)(c4ccc(Cl)cc4Cl)O3)cc2)CC1 (configuration not stated) [KETOCONAZOLE]	–	–	IC50 [2]: 2500 nM; IC50 [3]: 340 nM; IC50 [4]: 440 nM; IC50 [5]: 1400 nM
Cc1ccc(-c2ccncc2)c(C(=O)N2CCC(O)CC2)c1	7700 nM	–	–
C[C@@H](c1ncncc1F)[C@](O)(Cn1cncn1)c1ccc(F)cc1F [VORICONAZOLE]	> 10000 nM	–	–
O=C(c1cccnc1-c1ccncc1)N1CCC(O)(Cc2ccccc2)CC1 [SOTICLESTAT]	7.4 nM	28%	Drug uptake [6]: Dose-Dependent Effect; microsomal CLint at 1 µM [7]: 22 µL/min/mg; inhibition at 10 µM [8]: -3.8%; inhibition (Mus musculus [9]): Dose-Dependent Effect; IC50 (Cytochrome P450 1A2): > 100000 nM; IC50 (Cytochrome P450 2C19): 14000 nM; inhibition at 10 µM [10]: -0.4%; IC50 (Cytochrome P450 2C8): 62000 nM; IC50 (Cytochrome P450 2C9): 19000 nM; inhibition in vivo at 3 mg/kg (Mus musculus [11]): 25%; inhibition at 10 µM [12]: 0.2%; inhibition in vivo at 10 mg/kg (Mus musculus [13]): 33%; inhibition at 10 µM [14]: -6%; IC50 (Cytochrome P450 2D6): > 100000 nM
Cc1ccc(-c2ccncc2)c(C(=O)N2CCC(O)(c3ccccc3)CC2)c1	1200 nM	–	–
Cc1ccc(-c2ccncc2)c(C(=O)N2CCN(Cc3ccccc3)C(=O)C2)c1	89 nM	–	–
COC(=O)c1cc(C)ccc1-c1ccncc1	1900 nM	–	–

More lines, in order of falling IC50 [1], values ahead:

IC50 [1]	inhibition at 1 h, 10 µM (CYP3A4)	SMILES	other results
21 nM	18%	O=C(c1ccccc1-c1ccncc1)N1CCC(O)(Cc2ccccn2)CC1	microsomal CLint at 1 µM [7]: 22 µL/min/mg
17 nM	77%	Cc1ccc(-c2ccncc2F)c(C(=O)N2CCC(O)(Cc3ccccc3)CC2)c1	–
7.8 nM	71%	Cc1cccc(-c2ccncc2)c1C(=O)N1CCC(O)(Cc2ccccc2)CC1	–
6.1 nM	55%	O=C(c1cc(F)ccc1-c1ccncc1)N1CCC(O)(Cc2ccccc2)CC1	–
4.7 nM	67%	COc1ccc(-c2ccncc2)c(C(=O)N2CCC(O)(Cc3ccccc3)CC2)c1	–
4.4 nM	65%	Cc1ccc(C(=O)N2CCC(O)(Cc3ccccc3)CC2)c(-c2ccncc2)c1	–
2.4 nM	75%	O=C(c1cc(Cl)ccc1-c1ccncc1)N1CCC(O)(Cc2ccccc2)CC1	–
